Data taken from ChEMBL document CHEMBL2093137, “WHO-TDR NTD Screening”.
Converted amounts (≈) assume the structure as drawn.

Experiments:
Plasmodium falciparum K1 = assay: WHO-TDR: Malaria; assay type: functional, organism-based, Homo sapiens; conditions: Erythrocyte
Method in brief: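 Values are IC50 figures for antiplasmodial potency. They come from a whole-organism screen of 10,000 diverse Life Chemicals compounds against Plasmodium falciparum K1 growing inside human red blood cells, run by previously published standard procedures.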

Leishmania infantum = assay: WHO-TDR: Leishmaniasis; assay type: functional, organism-based, Mus musculus; conditions: Macrophage
Method in brief: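 Values are IC50 figures for antiparasitic potency. They come from a whole-organism screen of a 10,000-compound diverse Life Chemicals library against Leishmania infantum MHOM/MA(BE)/67 amastigotes inside murine peritoneal macrophage host cells.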

Trypanosoma cruzi = assay: WHO-TDR: Chagas disease; assay type: functional, organism-based, Homo sapiens; conditions: MRC5
Method in brief: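 Whole-organism screen of a 10,000-compound diverse library from Life Chemicals, filtered for drug-likeness and reactive groups, against intracellular amastigotes of Trypanosoma cruzi Tulahuen CL2 beta-galactosidase strain grown in MRC-5SV2 human lung fibroblast host cells. The assay followed previously published standard procedures, with a reference drug as positive control. Antiparasitic potency is reported as IC50.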

Schistosoma mansoni = assay: WHO-TDR: Schistosomiasis; assay type: functional; design: concentration or dose not given beside the values
Method in brief: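 Values are reported as percent inhibition and IC50. They come from a whole-organism screen of a 10,000-compound diverse Life Chemicals library against larval and/or adult worms of Schistosoma mansoni, Puerto Rican strain. The library had been filtered for drug-likeness and reactive groups.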

Onchocerca lienalis = assay: (§1) WHO-TDR: Onchocerciasis; assay type: functional; design: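 at 12.5 µM on microfilariae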
Method in brief: (§2)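 Values are reported as percent inhibition and as IC50. They come from a whole-organism screen of a 10,000-compound diverse Life Chemicals library against microfilariae of Onchocerca ochengi or Onchocerca lienalis. The screen followed previously published standard procedures, with reference drugs as positive controls.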

[1] = test system: Trypanosoma brucei brucei; assay: WHO-TDR: Human African Trypanosomiasis (HAT); assay type: functional, organism-based; conditions: Squib-427
Method in brief: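 Values are IC50 figures for antiparasitic potency. They come from a whole-organism screen of 10,000 diverse Life Chemicals compounds against bloodstream-form Trypanosoma brucei (Squib 427 strain).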

[2] = WHO-TDR: Cytotoxicity; assay type: toxicity, cell-based; conditions: human, MRC5 cells
Onchocerca ochengi = assay: as §1; assay type: functional; design: concentration or dose not given beside the values; method in brief: as §2;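 further: at 12.5 µM on microfilariae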
Brugia malayi = assay: WHO-TDR: Lymphatic Filariasis; assay type: functional; design: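 tested at 10 µM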
Method in brief: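 Values are percent inhibition and IC50 from a whole-organism screen against Brugia malayi microfilariae. The compounds, 10,000 in all, came from a diverse Life Chemicals library filtered for drug-likeness and reactive groups.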

| Compound | IC50 (Plasmodium falciparum K1) [µg/mL] | IC50 (Leishmania infantum) [µg/mL] | IC50 (Trypanosoma cruzi) [µg/mL] | % Inhibition (Schistosoma mansoni) [%] | % Inhibition (Onchocerca lienalis) [%] | IC50 [1] [µg/mL] | IC50 [2] [µg/mL] | % Inhibition (Onchocerca ochengi) [%] | % Inhibition (Brugia malayi) [%] |
| --- | --- | --- | --- | --- | --- | --- | --- | --- | --- |
| O=C(CSc1nc2ccccc2nc1O)Nc1ccccc1C(=O)c1ccccc1 | > 12.5 | 1.97 (≈ 4.75 µM) | > 12.5 | 0 | 26.7 | > 12.5 | > 12.5 |  |  |
| COc1ccc(-c2nnc(NC(=O)c3cccc(C(F)(F)F)c3)o2)cc1 | > 10.9 | > 10.9 | 0.844 (≈ 2.32 µM) | 0 | 0 | > 10.9 | 10.1 (≈ 27.9 µM) |  |  |
| CC(C)(C)c1ccc(C(=O)Nc2sccc2C(N)=O)cc1 | 2.68 (≈ 8.87 µM) | 1.95 (≈ 6.46 µM) | 2.41 (≈ 7.98 µM) | 0 | 13.3 | 0.633 (≈ 2.09 µM) | 4.3 (≈ 14.2 µM) |  |  |
| C=CCn1/c(=N/C(=O)c2ccccc2I)sc2cc(S(C)(=O)=O)ccc21 | > 15 | > 15 | > 15 | 100 | 20 | > 15 | > 15 |  |  |
| CCOC(=O)Cn1/c(=N/C(=O)c2ccccc2Br)sc2cc(S(C)(=O)=O)ccc21 | > 14.9 | > 14.9 | > 14.9 | 100 | 0 | > 14.9 | > 14.9 |  |  |
| CCn1/c(=N\C(=O)c2ccc(C(C)=O)cc2)sc2cc(C)ccc21 | > 10.2 | > 10.2 | 0.321 (≈ 0.948 µM) | 0 | 80 | > 10.2 | > 10.2 |  |  |
| N#Cc1ccsc1NC(=O)C(c1ccccc1)c1ccccc1 | > 9.55 | > 9.55 | > 9.55 | 100 | 0 | > 9.55 | > 9.55 |  |  |
| Cc1ccc(S(=O)(=O)N2CCN(c3ccc(Nc4cccnc4)nn3)CC2)c(C)c1 | 0.716 (≈ 1.69 µM) | > 12.7 | 3.91 (≈ 9.21 µM) | 0 |  | > 12.7 | 0.804 (≈ 1.89 µM) | 100 | 0 |
| O=S(=O)(c1ccc2ccccc2c1)N1CCN(c2ccc(Nc3cccnc3)nn2)CC1 | > 13.4 | 0.434 (≈ 0.972 µM) | > 13.4 | 0 |  | > 13.4 | > 13.4 | 0 | 0 |
| O=S(=O)(c1cccc(F)c1)N1CCN(c2ccc(Nc3cccnc3)nn2)CC1 | 5.44 (≈ 13.1 µM) | 0.403 (≈ 0.972 µM) | > 12.4 | 0 |  | > 12.4 | 0.937 (≈ 2.26 µM) | 0 | 0 |
| O=C(NCCNc1ccc(Nc2ccncc2)nn1)Nc1ccc(Cl)cc1 | > 11.5 | > 11.5 | > 11.5 | 0 |  | > 11.5 | > 11.5 | 100 | 0 |
| O=S(=O)(NCCNc1ccc(Nc2ccncc2)nn1)c1cc(Cl)ccc1Cl | 9.79 (≈ 22.3 µM) | > 13.2 | > 13.2 | 0 |  | > 13.2 | > 13.2 | 100 | 0 |
| CCCC(=O)N1CCN(c2ccc(Nc3ccncc3)nn2)CC1 | > 9.79 | 0.317 (≈ 0.971 µM) | > 9.79 | 0 |  | > 9.79 | > 9.79 | 0 | 0 |
| COc1cccc(NC(=O)CSc2nc(-c3ccccc3Cl)ns2)c1 | 0.24 (≈ 0.612 µM) | > 11.8 | > 11.8 |  | 6.7 | > 11.8 | > 11.8 |  |  |
